Test results published in ChEMBL document CHEMBL1130392, “Total syntheses and anticholinesterase activities of (3aS)-N(8)-norphysostigmine, (3aS)-N(8)-norphenserine, their antipodal isomers, and other N(8)-substituted analogues” (J Med Chem, 1997).

Experiments:
[1] = In vivo half life of the compound; assay type: ADME, organism-based
[2] = molecular target: Acetylcholinesterase (Homo sapiens, UniProt P22303); experiment: Inhibition of human acetylcholinesterase from erythrocytes (RBC)
[3] = molecular target: Cholinesterase (Homo sapiens, UniProt P06276); experiment: Inhibition of human Butyrylcholinesterase
Summary of the method: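 Compounds in Tween 80/EtOH 3:1 were diluted in half-log steps to 0.3 nM–[…] final and preincubated with enzyme in pH 8.0 buffer for 30 min at RT. Run on four occasions. IC50 from logit activity versus log concentration.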

Sequence of Acetylcholinesterase (P22303 whole entry): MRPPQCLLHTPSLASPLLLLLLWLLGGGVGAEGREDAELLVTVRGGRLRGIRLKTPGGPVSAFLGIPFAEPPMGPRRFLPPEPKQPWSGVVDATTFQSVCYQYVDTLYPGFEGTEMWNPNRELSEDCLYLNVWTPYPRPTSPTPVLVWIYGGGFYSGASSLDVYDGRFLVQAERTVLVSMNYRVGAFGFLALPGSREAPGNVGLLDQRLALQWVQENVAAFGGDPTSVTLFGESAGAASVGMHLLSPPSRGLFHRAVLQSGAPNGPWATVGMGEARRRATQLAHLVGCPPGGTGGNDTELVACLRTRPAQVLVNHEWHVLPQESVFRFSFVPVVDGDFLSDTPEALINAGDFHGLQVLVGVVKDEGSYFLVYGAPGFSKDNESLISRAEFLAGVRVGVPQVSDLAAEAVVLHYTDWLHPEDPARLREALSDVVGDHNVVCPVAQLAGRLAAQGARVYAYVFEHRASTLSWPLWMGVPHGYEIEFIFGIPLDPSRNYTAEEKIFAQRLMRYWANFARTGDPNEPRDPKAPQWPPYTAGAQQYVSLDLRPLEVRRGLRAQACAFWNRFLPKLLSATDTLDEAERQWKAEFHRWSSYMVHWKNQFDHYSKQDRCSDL
Sequence of Cholinesterase (P06276 whole entry): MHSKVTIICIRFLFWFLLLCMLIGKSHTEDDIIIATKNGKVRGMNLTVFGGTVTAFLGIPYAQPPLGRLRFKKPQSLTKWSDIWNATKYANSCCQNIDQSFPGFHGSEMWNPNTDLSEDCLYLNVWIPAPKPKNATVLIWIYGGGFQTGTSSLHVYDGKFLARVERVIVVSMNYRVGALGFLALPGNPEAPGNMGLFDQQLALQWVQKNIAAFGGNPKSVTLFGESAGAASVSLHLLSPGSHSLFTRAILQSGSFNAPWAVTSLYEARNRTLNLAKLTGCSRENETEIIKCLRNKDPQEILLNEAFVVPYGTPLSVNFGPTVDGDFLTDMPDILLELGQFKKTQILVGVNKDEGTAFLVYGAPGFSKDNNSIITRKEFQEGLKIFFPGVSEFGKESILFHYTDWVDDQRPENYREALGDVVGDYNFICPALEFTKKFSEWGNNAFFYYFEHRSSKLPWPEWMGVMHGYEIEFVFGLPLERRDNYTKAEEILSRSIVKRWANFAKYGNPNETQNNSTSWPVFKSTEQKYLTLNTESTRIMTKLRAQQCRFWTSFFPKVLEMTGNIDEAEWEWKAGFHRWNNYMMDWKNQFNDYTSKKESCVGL

Row | Compound | half-life [1] | IC50 [2] | IC50 [3]
1 | CN1CC[C@@]2(C)c3cc(OC(=O)Nc4ccccc4)ccc3N(C)C12 (stereo not given in full) | 8 h | 24 nM | 1300 nM
2 | CN1CC[C@]2(C)c3cc(OC(=O)Nc4ccccc4)ccc3N(Cc3ccccc3)C12 (stereo not given in full) |  | 11200 nM | 7090 nM
3 | CN1CC[C@]2(C)c3cc(OC(=O)Nc4ccccc4)ccc3N(C)C12 (stereo not given in full) |  | 3500 nM | 23500 nM
4 | CNC(=O)Oc1ccc2c(c1)[C@@]1(C)CCN(C)C1N2 (stereo not given in full) |  | 2190 nM | 1120 nM
5 | CNC(=O)Oc1ccc2c(c1)[C@@]1(C)CCN(C)C1N2Cc1ccccc1 (stereo not given in full) |  | 2850 nM | 1590 nM
6 | CNC(=O)Oc1ccc2c(c1)[C@]1(C)CCN(C)C1N2C=O (stereo not given in full) |  | 387 nM | 46 nM
7 | CNC(=O)Oc1ccc2c(c1)[C@]1(C)CCN(C)[C@@H]1N2C [PHYSOSTIGMINE] | 1 h |  | 
8 | CN1CC[C@]2(C)c3cc(OC(=O)Nc4ccccc4)ccc3NC12 (stereo not given in full) |  | 5650 nM | 1750 nM
9 | CN1CC[C@@]2(C)c3cc(OC(=O)Nc4ccccc4)ccc3NC12 (stereo not given in full) |  |  | 516 nM
10 | CN1CC[C@@]2(C)c3cc(OC(=O)Nc4ccccc4)ccc3N(Cc3ccccc3)C12 (stereo not given in full) |  | 245 nM | 85.3 nM
11 | CN1CC[C@@]2(C)c3cc(OC(=O)Nc4ccccc4)ccc3N(C=O)C12 (stereo not given in full) |  | 780 nM | 1470 nM
12 | CNC(=O)Oc1ccc2c(c1)[C@]1(C)CCN(C)C1N2 (stereo not given in full) |  | 56.7 nM | 6.8 nM
13 | CNC(=O)Oc1ccc2c(c1)[C@]1(C)CCN(C)C1N2Cc1ccccc1 (stereo not given in full) |  | 161 nM | 21.8 nM
